Experimental data published in ChEMBL document CHEMBL1129793, “Quantitative structure-activity relationships for the in vitro antimycobacterial activity of pyrazinoic acid esters” (J Med Chem, 1996).

Legend:
[1] = t1/2 (min) in equine serum; assay type: ADME, organism-based, Equus caballus; conditions: horse
Procedure, shortened: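 Ester from a 1 mg/mL stock was mixed with 5% aqueous equine serum in 0.01 M KH2PO4, pH 7.2. Aliquots were taken at 0, 5, 10, 15, 30, 60 and 120 min and quenched with an equal volume of acetonitrile, then filtered. Remaining ester was measured by isocratic reverse-phase HPLC (80% acetonitrile/20% 0.1 M sodium acetate, pH 5.0), with UV detection at 265 nm against a standard curve. Half-life is the time to 50% conversion to the acid.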

Mycobacterium avium [2] = test: In vitro activity against Mycobacterium avium (MAC-101); assay type: functional
Procedure, shortened: (§1)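 Broth macrodilution MIC. Cultures were grown in modified Middlebrook 7H10 broth (agar and malachite green omitted) with 10% OADC and 0.05% Tween 80, shaken at 37 °C for 3 days, then diluted in 7H10 broth to 1 Klett unit/mL. Test agents were dissolved in water or DMSO and filter-sterilised, then serially diluted 2-fold in 7H10 broth at pH 5.8. Tubes were shaken at 37 °C for 7–10 days, with a drug-free control. MIC was the lowest concentration with no visible turbidity, expressed in mmol/L.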

[3] = Partition coefficient (logP); assay type: physicochemical; conditions: octanol/water
[4] = system: Mycobacterium tuberculosis; test: In vitro activity against Mycobacterium tuberculosis (ATCC 35828); assay type: functional; procedure, shortened: as §1
[5] = system: Mycobacterium tuberculosis; test: In vitro activity against Mycobacterium tuberculosis (ATCC 35801); assay type: functional; procedure, shortened: as §1
Mycobacterium avium [6] = test: In vitro activity against Mycobacterium avium (ATCC49601); assay type: functional; procedure, shortened: as §1
[7] = system: Mycobacterium tuberculosis; test: In vitro activity against Mycobacterium tuberculosis (ATCC 27294); assay type: functional; procedure, shortened: as §1
Mycobacterium kansasii = test: In vitro activity against Mycobacterium kansasii (SWK); assay type: functional; procedure, shortened: as §1

Compound | half-life [1] | Log 1/MMIC (Mycobacterium avium [2]) | logP [3] | Log 1/MMIC [4] | Log 1/MMIC [5] | Log 1/MMIC (Mycobacterium avium [6]) | Log 1/MMIC [7] | Log 1/MMIC (Mycobacterium kansasii)
CCCCCCC(C)OC(=O)c1cnc(F)cn1 (centres undefined) | 6.9 min | 0.9 | 3.23 | 1.803 | 1.803 | 0.599 | 2.104 | 3.928
COC(=O)c1cnc(C)cn1 | 1200 min | -0.226 | 0.15 | 0.978 | 1.279 | -0.226 | 0.978 | 0.677
CCCCCC(CC)OC(=O)c1cnc(C)cn1 (centres undefined) | 1 min | 0.592 | 3.72 | 1.495 | 2.7 | 0.592 | 1.194 | 1.796
